From ChEMBL document CHEMBL4382232, “Grayanane Diterpenoid Glucosides from the Leaves of Rhododendron micranthum and Their Bioactivities Evaluation” (2018)
Calls of active or inactive are those of the source. No cut-off for these calls is given here.

What was measured:
MCF7 = test: Cytotoxicity against human MCF7 cells at 40 uM after 48 hrs by MTT assay; format: functional, cell-based
HL-60 = test: Cytotoxicity against human HL60 cells at 40 uM after 48 hrs by MTT assay; format: functional, cell-based
A549 = test: Cytotoxicity against human A549 cells at 40 uM after 48 hrs by MTT assay; format: functional, cell-based
RAW264.7 = test: Anti-inflammatory activity in mouse RAW264.7 cells assessed as inhibition of LPS-induced NO production at 40 uM; format: functional, cell-based
SW480 = test: Cytotoxicity against human SW480 cells at 40 uM after 48 hrs by MTT assay; format: functional, cell-based
Mus musculus = test: Antinociceptive activity in Kunming mouse model of acetic-acid-induced writhing assessed as inhibition of writhing numbers at 5 mg/kg measured for 30 mins relative to control; format: functional; conditions: for inhibition in vivo at 5 mg/kg: 0.5 h
Method in brief: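 Acetic-acid-induced writhing model in Kunming mice (10 per group); doses 0.2, 1.0 and 5.0 mg/kg; vehicle-treated and morphine positive-control groups; inhibition of writhing relative to vehicle; mean ± SEM; one-way ANOVA with Bonferroni test. Animal work approved by institutional ethics committee.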

SMMC-7721 = test: Cytotoxicity against human SMMC7721 cells at 40 uM after 48 hrs by MTT assay; format: functional, cell-based
[1] = molecular target: T1, Tyrosine-protein phosphatase non-receptor type 1 (Homo sapiens) (UniProt P18031); test: Inhibition of recombinant human PTP1B at 40 uM using pNPP as substrate preincubated for 10 mins followed by substrate addition and measured after 30 mins at 5 mins time interval for 30 mins
T1 sequence (whole entry): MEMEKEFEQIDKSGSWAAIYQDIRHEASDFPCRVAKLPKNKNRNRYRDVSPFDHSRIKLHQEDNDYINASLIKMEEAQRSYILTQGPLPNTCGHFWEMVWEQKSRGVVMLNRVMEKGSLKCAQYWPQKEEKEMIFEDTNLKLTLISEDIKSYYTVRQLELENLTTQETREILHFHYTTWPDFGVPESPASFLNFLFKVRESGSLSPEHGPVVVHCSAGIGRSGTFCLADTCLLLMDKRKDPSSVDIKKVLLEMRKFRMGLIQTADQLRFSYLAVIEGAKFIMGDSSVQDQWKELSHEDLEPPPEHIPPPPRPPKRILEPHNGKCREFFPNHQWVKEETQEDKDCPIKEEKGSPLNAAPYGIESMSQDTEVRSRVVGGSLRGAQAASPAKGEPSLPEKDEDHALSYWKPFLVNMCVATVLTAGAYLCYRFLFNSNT

## C=C1[C@@H]2CC[C@@H]3[C@@H](O)[C@@]2(C[C@@H](O)[C@@]2(O)[C@H]1C[C@H](O[C@@H]1O[C@H](CO)[C@@H](O)[C@H](O)[C@H]1O)C2(C)C)C[C@@]3(C)O
MCF7
  Activity: inactive
HL-60
  Activity: inactive
A549
  Activity: inactive
RAW264.7
  inhibition: inactive
SW480
  Activity: inactive
Mus musculus
  inhibition in vivo at 5 mg/kg: > 50%
SMMC-7721
  Activity: inactive
[1]
  inhibition: inactive

## C[C@H]1[C@@H]2C[C@H](O[C@@H]3O[C@H](CO)[C@@H](O)[C@H](O)[C@H]3O)C(C)(C)[C@]23O[C@]12CC[C@@H]1C[C@@]2(C[C@H]3O)C[C@@]1(C)O
MCF7
  Activity: inactive
HL-60
  Activity: inactive
A549
  Activity: inactive
RAW264.7
  inhibition: inactive
SW480
  Activity: inactive
Mus musculus
  inhibition: Active
SMMC-7721
  Activity: inactive
[1]
  inhibition: inactive

## C=C1[C@H]2C[C@H](O)C(C)(C)[C@@]2(O)[C@H](O)C[C@@]23C[C@@H](CC[C@@H]12)[C@](C)(O[C@@H]1O[C@H](CO)[C@@H](O)[C@H](O)[C@H]1O)C3
MCF7
  Activity: inactive
HL-60
  Activity: inactive
A549
  Activity: inactive
RAW264.7
  inhibition: inactive
SW480
  Activity: inactive
Mus musculus
  inhibition: Active
SMMC-7721
  Activity: inactive
[1]
  inhibition: inactive

## C=C1[C@H]2C[C@H](O)C(C)(C)[C@]2(O)CC[C@@]23C[C@@](O)(CC[C@@H]12)[C@](C)(O[C@@H]1O[C@H](CO)[C@@H](O)[C@H](O)[C@H]1O)C3
MCF7
  Activity: inactive
HL-60
  Activity: inactive
A549
  Activity: inactive
RAW264.7
  inhibition: inactive
SW480
  Activity: inactive
Mus musculus
  inhibition: Active
SMMC-7721
  Activity: inactive
[1]
  inhibition: inactive

## CC(=O)O[C@@H]1[C@H]2CC[C@H]3[C@@](C)(O)[C@@H]4C[C@H](O[C@@H]5O[C@H](CO)[C@@H](O)[C@H](O)[C@H]5O)C(C)(C)[C@@]4(O)[C@H](O)C[C@@]13C[C@@]2(C)O
MCF7
  Activity: inactive
HL-60
  Activity: inactive
A549
  Activity: inactive
RAW264.7
  inhibition: inactive
SW480
  Activity: inactive
Mus musculus
  inhibition: inactive
SMMC-7721
  Activity: inactive
[1]
  inhibition: inactive

## C=C1[C@@H]2CC[C@@H]3C[C@@]2(C[C@@H](O)[C@@]2(O)[C@H]1C[C@@H](O[C@@H]1O[C@H](CO)[C@@H](O)[C@H](O)[C@H]1O)C2(C)C)C[C@@]3(C)O
MCF7
  Activity: inactive
HL-60
  Activity: inactive
A549
  Activity: inactive
RAW264.7
  inhibition: inactive
SW480
  Activity: inactive
Mus musculus
  inhibition: Active
SMMC-7721
  Activity: inactive
[1]
  inhibition: inactive

## C=C1[C@@H]2CC[C@H]3C(C)=C[C@]2(C[C@@H](O)[C@@]2(O)[C@H]1C[C@H](O[C@@H]1O[C@H](CO)[C@@H](O)[C@H](O)[C@H]1O)C2(C)C)[C@@H]3O
MCF7
  Activity: inactive
HL-60
  Activity: inactive
A549
  Activity: inactive
RAW264.7
  inhibition: inactive
SW480
  Activity: inactive
Mus musculus
  inhibition in vivo at 5 mg/kg: 50%
SMMC-7721
  Activity: inactive
[1]
  inhibition: inactive

## C=C1[C@H]2C[C@H](O)C(C)(C)[C@]2(O)CC[C@@]23C[C@@H](CC[C@@H]12)[C@](C)(O[C@@H]1O[C@H](CO)[C@@H](O)[C@H](O)[C@H]1O)C3
MCF7
  Activity: inactive
HL-60
  Activity: inactive
A549
  Activity: inactive
RAW264.7
  inhibition: inactive
SW480
  Activity: inactive
Mus musculus
  inhibition: inactive
SMMC-7721
  Activity: inactive
[1]
  inhibition: inactive

## C=C1[C@@H]2CC[C@@H]3C[C@]2(C[C@@]3(C)O)[C@H](O)[C@@H](O)[C@@]2(O)[C@H]1C[C@H](O[C@@H]1O[C@H](CO)[C@@H](O)[C@H](O)[C@H]1O)C2(C)C
MCF7
  Activity: inactive
HL-60
  Activity: inactive
A549
  Activity: inactive
RAW264.7
  inhibition: inactive
SW480
  Activity: inactive
SMMC-7721
  Activity: inactive
[1]
  inhibition: inactive

## C=C1[C@@H]2CC[C@@H]3[C@@H](OC(C)=O)[C@@]2(C[C@@H](O)[C@@]2(O)[C@H]1C[C@H](O)C2(C)C)C[C@@]3(C)O[C@@H]1O[C@H](CO)[C@@H](O)[C@H](O)[C@H]1O
MCF7
  Activity: inactive
HL-60
  Activity: inactive
A549
  Activity: inactive
RAW264.7
  inhibition: inactive
SW480
  Activity: inactive
Mus musculus
  inhibition in vivo at 5 mg/kg: > 50%
SMMC-7721
  Activity: inactive
[1]
  inhibition: inactive

## C=C1[C@@H]2CC[C@@H]3[C@@H](OC(C)=O)[C@@]2(C[C@@H](O)[C@@]2(O)[C@H]1C[C@H](O[C@@H]1O[C@H](CO)[C@@H](O)[C@H](O)[C@H]1O)C2(C)C)C[C@@]3(C)O
MCF7
  Activity: inactive
HL-60
  Activity: inactive
A549
  Activity: inactive
RAW264.7
  inhibition: inactive
SW480
  Activity: inactive
Mus musculus
  inhibition: Active
SMMC-7721
  Activity: inactive
[1]
  inhibition: inactive

## C=C1[C@@H]2CC[C@@H]3C[C@@]2(C[C@@H](O)[C@@]2(O)[C@H]1C[C@H](O[C@@H]1O[C@H](CO)[C@@H](O)[C@H](O)[C@H]1O)C2(C)C)C[C@@]3(C)O
MCF7
  Activity: inactive
HL-60
  Activity: inactive
A549
  Activity: inactive
RAW264.7
  inhibition: inactive
SW480
  Activity: inactive
Mus musculus
  inhibition: Active
SMMC-7721
  Activity: inactive
[1]
  inhibition: inactive

## C=C1[C@H]2C[C@H](O[C@@H]3O[C@H](CO)[C@@H](O)[C@H](O)[C@H]3O)C(C)(C)[C@]2(O)CC[C@@]23C[C@@](O)(CC[C@@H]12)[C@](C)(O)C3
MCF7
  Activity: inactive
HL-60
  Activity: inactive
A549
  Activity: inactive
RAW264.7
  inhibition: inactive
SW480
  Activity: inactive
SMMC-7721
  Activity: inactive
[1]
  inhibition: inactive

## C=C1[C@@H]2CC[C@@H]3C[C@@]2(C[C@@H](O)[C@@]2(O)[C@H]1C[C@H](O)C2(C)C)C[C@@]3(C)O[C@@H]1O[C@H](CO)[C@@H](O)[C@H](O)[C@H]1O
MCF7
  Activity: inactive
HL-60
  Activity: inactive
A549
  Activity: inactive
RAW264.7
  inhibition: inactive
SW480
  Activity: inactive
Mus musculus
  inhibition in vivo at 5 mg/kg: > 50%
SMMC-7721
  Activity: inactive
[1]
  inhibition: inactive

## CC1(C)[C@@H](O[C@@H]2O[C@H](CO)[C@@H](O)[C@H](O)[C@H]2O)C[C@H]2[C@](C)(O)[C@@H]3CC[C@@H]4[C@@H](O)[C@@]3(C[C@@H](O)[C@@]21O)C[C@@]4(C)O
MCF7
  Activity: inactive
HL-60
  Activity: inactive
A549
  Activity: inactive
RAW264.7
  inhibition: inactive
SW480
  Activity: inactive
Mus musculus
  inhibition in vivo at 5 mg/kg: > 50%
SMMC-7721
  Activity: inactive
[1]
  inhibition: inactive

## CC1=C2CC[C@@H]3[C@@H](O)[C@@]2(C[C@@H](O)[C@@]2(O)[C@H]1C[C@H](O[C@@H]1O[C@H](CO)[C@@H](O)[C@H](O)[C@H]1O)C2(C)C)C[C@@]3(C)O
MCF7
  Activity: inactive
HL-60
  Activity: inactive
A549
  Activity: inactive
RAW264.7
  inhibition: inactive
SW480
  Activity: inactive
Mus musculus
  inhibition in vivo at 5 mg/kg: > 50%
SMMC-7721
  Activity: inactive
[1]
  inhibition: inactive

## C=C1[C@@H]2CC[C@@H]3C[C@]2(C=C3C)C[C@@H](O)[C@@]2(O)[C@H]1C[C@H](O[C@@H]1O[C@H](CO)[C@@H](O)[C@H](O)[C@H]1O)C2(C)C
MCF7
  Activity: inactive
HL-60
  Activity: inactive
A549
  Activity: inactive
RAW264.7
  inhibition: inactive
SW480
  Activity: inactive
SMMC-7721
  Activity: inactive
[1]
  inhibition: inactive

## C=C1[C@H]2C[C@H](O[C@@H]3O[C@H](CO)[C@@H](O)[C@H](O)[C@H]3O)C(C)(C)[C@@]2(O)[C@H](O)C[C@@]23C[C@@H](CC[C@@H]12)[C@](C)(O)C3
MCF7
  Activity: inactive
HL-60
  Activity: inactive
A549
  Activity: inactive
RAW264.7
  inhibition: inactive
SW480
  Activity: inactive
Mus musculus
  inhibition: inactive
SMMC-7721
  Activity: inactive
[1]
  inhibition: inactive
